Measured values: paper PMC4589464 (Hepatology (Baltimore, Md.), 2015)
“Also recorded” adds a separate entry of the source. Structures can show the parent of a compound that is named as a salt. Where two headings read alike, the source gives them in different places.

Columns and labels:
HBV [1] = test system: HBV
HBV [2] = experiment: microbe, parasite or virus in culture; conditions: Hepatitis B virus, HepG2 2.2.15, 288 h, read-out: IC50 against Anti-HBV
[3] = Cytotoxicity in MT-4 cells; format: cell-based; conditions: human
HIV-1NL4-3 [4] = test system: HIV-1NL4-3
in vitro = format: cell-based; conditions: human
HBV^WT [5] = conditions: read-out: IC50 against HBV^WT; Southern blotting assay; cited from earlier work
HBVADV-R^A181T/N236T = experiment: Southern blot assay, Huh-7 cells transfected with ADV-resistant HBV plasmid; format: cell-based; conditions: Hepatitis B virus, Huh-7, read-out: IC50 against HBVADV-R^A181T/N236T
Summary of the method: (§1)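 Huh-7 cells were transfected with the HBV variant-containing plasmid and cultured with a range of test compound concentrations. Core-associated HBV DNA was extracted and detected by Southern blot hybridization. IC50 was calculated from the change in signal density, generally averaged over two experiments. The fold change was taken relative to the IC50 against wild-type HBV plasmid.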

[6] = test system: HBVETV-R^L180M/S202G/M204V; experiment: Southern blot assay, Huh-7 cells transfected with ETV-resistant HBV plasmid; format: cell-based; conditions: Hepatitis B virus, Huh-7, read-out: IC50 against HBVETV-R^L180M/S202G/M204V
Summary of the method: as §1

[7] = test system: HBVETV-R^L180M/S202G/M204V; experiment: HBVETV-R viremia in hu-liver-chimeric-uPA+/+/SCID+/+ mice; format: in vivo; conditions: for effect on HBVETV-R^L180M/S202G/M204V viremia: 0.02 mg/kg/day oral once daily; for effect on HBVETV-R^L180M/S202G/M204V viremia / greatest magnitude of viremia reduction: 14 days; for greatest magnitude of viremia reduction: HBVETV-R-infected mice, 0.02 mg/kg/day oral, average of two mice; for difference in viremia reduction magnitude between HBV^WT and HBVETV-R^L180M/S202G/M204V: mouse model
Summary of the method: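 Human-liver-chimeric uPA+/+/SCID+/+ mice (SCID, uPA-transgenic, liver partly repopulated with human hepatocytes) were inoculated with the HBV variant. Dosing began 8 weeks later, once daily at 0.02 mg/kg/day for 14 days. Serum viremia was followed as log10 copies/ml change from baseline, along with serum human albumin and body weight per mouse. Livers were examined histologically at the end of dosing.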

[8] = Serum human albumin and body weight monitoring of treated HBV-infected mice; format: in vivo; conditions: 0.02 mg/kg/day; for serum human albumin (h-albumin) levels: HBV^WT-infected mice; for body weights: treated mice, 14 days
HBV^WT [9] = experiment: HBV^WT viremia in hu-liver-chimeric-uPA+/+/SCID+/+ mice; format: in vivo; conditions: 0.02 mg/kg/day oral, 14 days; for greatest magnitude of serum HBV-DNA level reduction: HBV^WT-infected mice
HepG2 cells = format: cell-based; conditions: up to 100 μM; for mtDNA synthesis / mtDNA levels / L-lactate levels in culture medium: 12 days culture; for mtDNA synthesis / mtDNA levels: real-time mtDNA-PCR; for viable cell numbers (MTT assay): day 5 of culture
HBV^WT [10] = experiment: Southern blot assay, Huh-7 cells transfected with pHBV^WT; format: cell-based; conditions: Hepatitis B virus
HIV-2 strains = experiment: Activity against HIV-2 strains; format: cell-based; conditions: Table S1
[11] = format: in vivo; conditions: hu-liver-chimeric mice, 14-day administration
HIV-1 = conditions: read-out: in vitro anti-HIV-1 IC90 concentration; cited from earlier work
[12] = intraperitoneal administration 20 mg/kg; cited from earlier work
[13] = cited from earlier work
HIV-1NL4-3 [14] = experiment: microbe, parasite or virus in culture; conditions: Human immunodeficiency virus 1, MT4, read-out: IC50 against Anti-HIV-1
[15] = Huh-7, read-out: IC50 against HBV^WT
[16] = Huh-7, read-out: IC50 against HBV^WT (Southern blot)

SMILES	S.I. with Anti-HBV (CC50/IC50) (HBV [1]; HepG2 2.2.15 cells)	IC50 (HBV [2]) [nM]	CC50 [3] [µM]	S.I. with Anti-HIV-1 (CC50/IC50) (HIV-1NL4-3 [4]; MT-4 cells)	CC50 (in vitro) [µM]	other results
Nc1ccn([C@@H]2CS[C@H](CO)O2)c(=O)n1 [3TC, lamivudine]	> 3,300	30 ± 10	> 100	> 340	> 100	
Nc1nc(NC2CC2)c2ncn([C@H]3C=C[C@@H](CO)C3)c2n1 [ABC, abacavir]	> 26	3900 ± 1000	> 100	> 170	> 100	
CC(C)(C)C(=O)OCOP(=O)(COCCn1cnc2c(N)ncnc21)OCOC(=O)C(C)(C)C [ADV, adefovir dipivoxil]	> 500	200 ± 80	5.1 ± 1	21	> 100	IC50 (HBV^WT [5]): 7.7 µM; IC50 (HBVADV-R^A181T/N236T): 39500 ± 13300 nM; IC50 [6]: 36400 ± 23500 nM
Cc1cn([C@H]2C[C@H](N=[N+]=[N-])[C@@H](CO)O2)c(=O)[nH]c1=O [AZT, 3′-azido-3′-deoxythymidine]		> 100000	30.5 ± 3.1	1,020	> 100	
N#C[C@]1(CO)O[C@@H](n2cnc3c(N)nc(N)nc32)C[C@@H]1O [CAdA, 4′-C-cyano-2-amino-2′-deoxyadenosine]	9,500	0.4 ± 0.2	3.5 ± 1.2	8,750	3.8 ± 1	effect on HBVETV-R^L180M/S202G/M204V viremia [7]: significant level of viremia reduction by day 7; greatest magnitude of viremia reduction [7]: -1.4 log10 copies/ml; difference in viremia reduction magnitude between HBV^WT and HBVETV-R^L180M/S202G/M204V [7]: 30 fold; serum human albumin (h-albumin) levels [8]: moderately decreased h-albumin levels; body weights [8]: no significant difference in body weights; IC50 (HBVADV-R^A181T/N236T): 90 ± 70 nM; IC50 [6]: 70 ± 10 nM; effect on HBV^WT viremia (HBV^WT [9]): significantly blocked the replication of HBV; greatest magnitude of serum HBV-DNA level reduction (HBV^WT [9]): -2.9 log10 copies/ml; mtDNA synthesis / mtDNA levels (HepG2 cells): significantly lowered the levels of mtDNA; L-lactate levels in culture medium (HepG2 cells): severely lowered the levels of L-lactate and viable cell numbers; viable cell numbers (MTT assay) (HepG2 cells): severely lowered the levels of L-lactate and viable cell numbers; IC50 (HBV^WT [10]; [15]): 7 ± 10 nM; IC50 (HBV^WT [10]; [16]): 7.2 nM; activity against HIV-2 strains (HIV-2 strains): potent activity against HIV-2 strains
N#C[C@]1(CO)O[C@@H](n2cnc3c(=O)[nH]c(N)nc32)C[C@@H]1O [CdG, 4′-C-cyano-2′-deoxyguanosine]	8,000	0.4 ± 0.1	2.8 ± 0.9	7,000	3.2 ± 0.7	effect on HBVETV-R^L180M/S202G/M204V viremia [7]: significant level of viremia reduction by day 7; greatest magnitude of viremia reduction [7]: -1.2 log10 copies/ml; difference in viremia reduction magnitude between HBV^WT and HBVETV-R^L180M/S202G/M204V [7]: 30 fold; serum human albumin (h-albumin) levels [8]: moderately decreased h-albumin levels; body weights [8]: no significant difference in body weights; IC50 (HBVADV-R^A181T/N236T): 40 ± 20 nM; IC50 [6]: 40 ± 30 nM; effect on HBV^WT viremia (HBV^WT [9]): significantly blocked the replication of HBV; greatest magnitude of serum HBV-DNA level reduction (HBV^WT [9]): -2.7 log10 copies/ml; mtDNA synthesis / mtDNA levels (HepG2 cells): significantly lowered the levels of mtDNA; L-lactate levels in culture medium (HepG2 cells): severely lowered the levels of L-lactate and viable cell numbers; viable cell numbers (MTT assay) (HepG2 cells): severely lowered the levels of L-lactate and viable cell numbers; IC50 (HBV^WT [10]; [15]): 10 ± 2 nM; IC50 (HBV^WT [10]; [16]): 9.8 nM; liver toxicity [11]: no significant liver toxicity or general toxicity; activity against HIV-2 strains (HIV-2 strains): potent activity against HIV-2 strains
C#C[C@]1(CO)O[C@@H](n2cnc3c(N)nc(F)nc32)C[C@@H]1O [EFdA, 4′-ethynyl-2-fluoro-2′-deoxyadenosine]	> 630	160 ± 30	19.2 ± 5.9	64,000	> 100	IC90 (HIV-1): ~5 nM; maximal concentration [12]: 4 µg/mL; time of maximal concentration [12]: 30 min
C#C[C@]1(COP(=O)(O)OP(=O)(O)OP(=O)(O)O)O[C@@H](n2cnc3c(N)nc(F)nc32)C[C@@H]1O [EFdA-TP]						half-life [13]: ≥ 17 h
C=C1[C@H](CO)[C@@H](O)C[C@@H]1n1cnc2c(=O)[nH]c(N)nc21 [ETV, entecavir]	> 140,000	0.7 ± 0.2	39.1 ± 8.7	38	> 100	effect on HBVETV-R^L180M/S202G/M204V viremia [7]: completely failed to reduce; also recorded: essentially no reduction; serum human albumin (h-albumin) levels [8]: comparable decrease of h-albumin levels; body weights [8]: no significant difference in body weights; number of HBV copies in HepG2 2.2.15 cells (HBV [1]; at 100 nM, 12-day culture, cells alone 9.0 × 10^5 copies/well): ~ 0.9 × 10^5 copies/well; IC50 (HBVADV-R^A181T/N236T): 180 nM; IC50 [6]: > 1000 nM; effect on HBV^WT viremia (HBV^WT [9]): viremia levels significantly went down; mtDNA synthesis / mtDNA levels (HepG2 cells): no reduction of mtDNA synthesis was observed; L-lactate levels in culture medium (HepG2 cells): no L-lactate level changes were identified; viable cell numbers (MTT assay) (HepG2 cells): slight and moderate decreases in the cell viability; IC50 (HBV^WT [10]; [15]): 14 ± 8 nM; IC50 (HBV^WT [10]; [16]): 14.1 nM
C#C[C@@]1(CO)C=C[C@H](n2cc(C)c(=O)[nH]c2=O)O1 [Ed4T, 2′,3′-didehydro-3′-deoxy-4′-ethynylthymidine]		> 100000	> 100	> 380	> 100	
Nc1nc(=O)n([C@@H]2CS[C@H](CO)O2)cc1F [FTC, emtricitabine]		20 ± 10	> 100		> 100	S.I. with Anti-HBV (CC50/IC50) (HBV [1]): > 5,000; S.I. with Anti-HIV-1 (CC50/IC50) (HIV-1NL4-3 [4]): > 430; IC50 (HIV-1NL4-3 [14]): 230 ± 100 nM
Cc1cn([C@@H]2C[C@@H](O)[C@H](CO)O2)c(=O)[nH]c1=O [LdT, telbivudine]	> 14,000	7 ± 1	> 100		> 100	
CC(C)OC(=O)OCOP(=O)(CO[C@H](C)Cn1cnc2c(N)ncnc21)OCOC(=O)OC(C)C [TDF, tenofovir disoproxil fumarate]	> 2,500	40 ± 10		70	> 100	CC50 ([3]; MT-4 cells): 40.4 ± 11.3 µM
Cc1cn([C@H]2C=C[C@@H](CO)O2)c(=O)[nH]c1=O [d4T, 2′,3′-didehydro-3′-deoxythymidine]		> 100000	> 100		> 100	S.I. with Anti-HIV-1 (CC50/IC50) (HIV-1NL4-3 [4]): > 150
Nc1ccn([C@H]2CC[C@@H](CO)O2)c(=O)n1 [ddC, 2′,3′-dideoxycytidine]	> 130	750 ± 120		> 300	> 100	CC50 ([3]; MT-4 cells): > 100 µM; mtDNA synthesis / mtDNA levels (HepG2 cells): significantly decreased mtDNA synthesis at 1 μM and beyond; L-lactate levels in culture medium (HepG2 cells): without causing any significant decrease in L-lactate amounts or viable cell numbers; viable cell numbers (MTT assay) (HepG2 cells): without causing any significant decrease in L-lactate amounts or viable cell numbers
OC[C@@H]1CC[C@H](n2cnc3c(O)ncnc32)O1 [ddI, 2′,3′-dideoxyinosine]		3700 ± 700	> 100		> 100	
